# NR2E3 ag-1 – NR2E3 (human) agonism | Q9Y5X4 | inhibition of corepressor binding, % at 4.78 µM | GST-NR2E3/biotin-RetCOR TR-FRET, 1536-well | AID 2300 | 0.12% of 320,000 active;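 active = percent inhibition above the cutoff of mean plus 3 SD of all tested compounds, set per screening campaign, cut at about 20% in these data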;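 note: 0% = DMSO wells and 100% = biotin wells as full block of FRET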
# Target sequence (Q9Y5X4 whole entry, looked up): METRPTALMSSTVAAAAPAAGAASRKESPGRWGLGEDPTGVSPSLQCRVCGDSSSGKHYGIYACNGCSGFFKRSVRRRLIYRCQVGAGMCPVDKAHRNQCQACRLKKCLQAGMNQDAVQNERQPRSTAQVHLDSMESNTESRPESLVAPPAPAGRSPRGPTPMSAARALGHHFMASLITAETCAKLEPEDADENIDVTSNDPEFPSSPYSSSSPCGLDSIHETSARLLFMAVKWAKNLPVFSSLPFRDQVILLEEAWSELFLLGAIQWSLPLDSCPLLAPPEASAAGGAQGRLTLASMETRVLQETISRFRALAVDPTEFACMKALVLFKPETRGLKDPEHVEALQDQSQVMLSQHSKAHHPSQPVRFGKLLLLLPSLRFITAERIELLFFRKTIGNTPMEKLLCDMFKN
#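 Material: NR2E3–RetCOR corepressor complex / Incubation: Compound–protein incubation for 5 h at 4 °C / Dosing: compound at 4.8 µM, single dose / Detection: time-resolved FRET / Benchmarks: high control biotin, low control 0.6% DMSO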
# rCAG RNA binder – molecules binding r(CAG) RNA repeats | inhibition, % at 3 µM | r(CAG) RNA repeat, TO-PRO-1 dye displacement fluorescence | 1.3% of 370,000 active | AID 651821;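 active = inhibition above the plate cutoff, the mean of all test compounds on that plate plus 3 SD, cut at about 35% in these data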;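 note: 0% = DMSO alone and 100% = 100 µM mitoxantrone as full dye displacement; higher means more dye released from RNA so lower well fluorescence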
# NR1D1 modulator – modulates human Rev-erb alpha binding to DNA | P20393 | activity, % at 10 µM | AID 1259318 | Rev-erbα–FITC-DNA binding, fluorescence polarization, 90 min | 0.79% of 370,000 active;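 active = activity above about 14%, limit read from the data; passing the limit was not always enough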;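 note: 0% = DMSO wells with 35 nM protein and 100% = DMSO wells with 750 nM protein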
# NR2E3 ag-2 – human photoreceptor-specific nuclear receptor agonism | CHO-S Gal4-NCOR/VP16-NR2E3 two-hybrid, luciferase | Q9Y5X4 | inhibition of corepressor binding, % at 3.98 µM | 0.35% of 360,000 active;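 active = inhibition above the mean of all tested compounds plus 3 SD, cut at about 70% in these data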;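 note: 0% = DMSO with NR2E3 transfected cells and 100% = cells lacking NR2E3 construct; higher means lower luciferase signal from less NR2E3 corepressor binding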
# PG9 Ab binder – small molecules binding HIV-1 gp120 antibody PG9 | inhibition, % at 6.7 µM | TR-FRET gp120-PG9 antibody binding | 0.43% of 360,000 active; in the data active = inhibition above about 8.5%
# NR2E3 ag conf – confirmation of human NR2E3 agonists. shares compounds with NR2E3 ag-2. CHO-S mammalian two-hybrid NR2E3-NCOR, luciferase luminescence. inhibition, % at 3.98 µM. 51% of 2,300 active;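 active = average inhibition above a cutoff equal to the mean inhibition of all tested compounds plus one SD, cut at about 70% in these data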;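 note: 0% = DMSO in NR2E3 cells and 100% = DMSO in cells lacking NR2E3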
# VP16 counter – reduces GAL4-VP16 reporter signal in NR2E3 counterscreen; CHO-S GAL4-VP16 luciferase reporter, luminescence; shares compounds with NR2E3 ag-2; 29% of 2,300 active; inhibition, % at 3.98 µM;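 active = mean inhibition above a cutoff equal to the average over all tested compounds plus one standard deviation, cut at about 70% in these data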;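 note: luciferase from a UAS reporter driven by GAL4-VP16 transactivation; 0% = DMSO with VP16-transfected cells and 100% = DMSO with cells lacking VP16; higher means less reporter light so more repression of VP16 activity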
# * = called active by the depositor; / = not tested or not shown. Hits are enriched below; roughly 2.6% of the tested compounds scored in any of these assays.
SMILES,NR2E3 ag-1,rCAG RNA binder,NR1D1 modulator,NR2E3 ag-2,PG9 Ab binder,NR2E3 ag conf,VP16 counter
Cc1c(OCc2nn[nH]n2)ccc2c3c(c(=O)oc12)CCCC3,-0.3,18.1,0.4,-30.4,1.6,/,/
C=C(C)Cn1c(=O)c2c(nc3n2CC(C)CN3Cc2ccccc2)n(C)c1=O (stereo not given),-1.3,-7.6,-1.0,63.1,-1.4,13.3,-20.1
O=C(CCN1CCCCC1)N/N=C/c1c[nH]c2ccccc12,3.4,-1.6,-3.5,14.4,1.3,/,/
CCN(CC)c1ccc(C(=C2C=CC(=[N+](CC)CC)C=C2)c2ccccc2)cc1,/,11.6,-6.7,101.1*,-23.4,99.2*,98.4*
Cc1ccccc1NC(=S)NCCC(c1ccccc1)c1ccccc1,0.4,-1.5,1.8,50.3,-0.1,10.8,9.8
CC[C@@]1(C(=O)OC)N[C@H](CN(C)C(=O)COC)[C@@H]2C(=O)N(C)C(=O)[C@@H]21,/,1.9,1.6,-44.9,-1.6,/,/
CCNc1nc2c(c(=O)n(C)c(=O)n2C)n1Cc1ccc(Cl)cc1,-0.4,-0.2,-8.2,57.0,0.2,78.5*,55.9
CCOc1ccc(C2/C(=C(\O)c3ccc4c(c3)OCCO4)C(=O)C(=O)N2Cc2cccnc2)cc1OCC (stereo not given),6.3,3.4,-4.0,-12.5,1.6,/,/
CC1CCCCC1Nc1ncnc2sccc12 (stereo not given),1.6,0.7,3.8,63.8,-1.3,10.5,30.7
CCN1/C(=C/c2ccc3ccccc3[n+]2CC)C=Cc2ccccc21,-9.3,13.6,-34.4,88.5*,-13.9,98.0*,87.6*
CC(C)C1=CC2C3C(C(C(C)C)=CC(=O)[C@@]3(C)O)C1C(=O)C2(C)O (stereo not given in full),/,1.0,-3.7,/,-2.1,/,/
OC[C@@H]1CN(Cc2ccc(-c3ccccc3)cc2)C[C@H](n2cnc3c(Nc4ccccc4)ncnc32)O1,/,10.4,-3.0,50.3,0.4,76.5*,51.2
CC(C)(C)c1ccc(-n2ncc3c2CCCC3NC(=O)c2cnccn2)cc1 (stereo not given),0.4,0.2,9.3,88.8*,-0.6,58.8,47.5
O=C(CSc1nnc(-c2ccncc2)n1-c1ccccc1)Nc1ccc2c(c1)OCCO2,/,0.3,-4.8,/,/,/,/
CCCNC(=O)C1(C)CCN(C(=O)c2cc(F)cc(F)c2)C1 (stereo not given),/,3.0,1.8,-27.1,-0.4,/,/
CCOc1ccc(OCCC(=O)Nc2ccc(F)cc2C)cc1,1.8,-3.7,-1.8,49.7,-2.4,14.7,-25.0
CC1(C(=O)NS(=O)(=O)c2ccc(C#N)cc2)CCN1C(=O)C1(c2ccc(Cl)cc2)CCC1 (stereo not given),/,15.4,0.1,-6.3,0.8,/,/
Cc1cc2nc(-c3ccco3)c(Cc3cccc(Cl)c3)n2c(C)c1Br,/,33.9,-24.7,-21.8,0.9,/,/
COc1ccc(NC(=O)COC(=O)C2COc3ccccc3O2)cc1OC (stereo not given),/,-0.4,6.0,-24.2,-0.5,/,/
CC1(C(=O)NS(=O)(=O)c2ccc(F)cc2F)CCN1C(=O)CC1CCCC1 (stereo not given),/,4.8,1.1,-6.7,0.2,/,/
CCCCOc1ncnc2c1[nH]c1ccc(F)cc12,-1.7,2.1,1.6,75.1*,-1.9,96.8*,72.8*
CC(C)NC(=S)N/N=C1\CCCCC1C1CCCCC1 (stereo not given),0.8,-7.9,9.3,67.1,-0.7,-15.8,-0.1
Cc1ccc(-n2ncc3c2CCCC3NC(=O)c2ocnc2C)cc1C (stereo not given),1.6,-6.6,-6.9,100.9*,-1.9,90.4*,79.9*
O=C(Cn1cnnn1)N[C@@H]1C(=O)N2C(C(=O)O)=C(CSc3nncs3)CS[C@H]12,/,/,-7.1,/,/,/,/
CCOC(=O)/C(C#N)=C\c1ccc(O)c(OC)c1,0.5,1.2,-1.2,-6.8,-4.8,/,/
CCOC(=O)c1ccc(COC(=O)CNC(=O)CNC(=O)Cc2ccccc2)cc1,0.1,-8.0,-0.5,-29.6,0.2,/,/
O=C(CCc1nc2ccccc2c(=O)[nH]1)Nc1cc(C(F)(F)F)ccc1N1CCCC1,2.3,9.4,-2.0,-5.4,-0.9,/,/
Cc1cccc(C)c1NC(=O)C1c2ccccc2OCC(=O)N1CCc1c[nH]c2ccccc12 (stereo not given),/,4.2,-3.4,-14.7,-1.6,/,/
